Laboratory results: ChEMBL document CHEMBL4138189, “Role of the Benzodioxole Group in the Interactions between the Natural Alkaloids Chelerythrine and Coptisine and the Human Telomeric G-Quadruplex DNA. A Multiapproach Investigation” (J Nat Prod, 2017)
Active and inactive are the calls of the source. No cut-off for these calls is given here.

Tests used:
Quadruplex DNA [1] = assay: Binding affinity to telomeric 22 H1 G-quadruplex DNA (unknown origin) assessed as increase in positive cotton effect at 295 nm at 40 to 80 uM by electronic circular dichorism spectra analysis; type: nucleic-acid assay
Summary of the method: (§1)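 DNA annealed at 4 μM (strand concentration) in 10 mM Tris, 50 mM KCl, pH 7.5, with or without 40% MPD. ECD spectra were read at 230–350 nm in a 10 mm cell under Peltier temperature control, without ligand and with increasing ligand (0–80 μM). Cotton effects were converted to mean residue ellipticity.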

Quadruplex DNA [2] = assay: Binding affinity to wild-type telomeric 22 H2 G-quadruplex DNA (unknown origin) assessed as decrease in positive cotton effect at 260 nm at 40 to 80 uM in presence of KCl by electronic circular dichorism spectra analysis; type: nucleic-acid assay; summary of the method: as §1
Quadruplex DNA [3] = assay: Binding affinity to wild-type telomeric 22 H2 G-quadruplex DNA (unknown origin) assessed as increase in positive cotton effect at 295 nm at 40 to 80 uM in presence of KCl by electronic circular dichorism spectra analysis; type: nucleic-acid assay; summary of the method: as §1
Calf thymus DNA [4] = assay: Stabilization of calf thymus DNA assessed as change in melting temperature at 5 uM by fluorescence assay; type: nucleic-acid assay; settings: Bos taurus
Quadruplex DNA [5] = assay: Displacement of thiazole orange from wild-type telomeric 22 H2 G-quadruplex DNA (unknown origin) in presence of KCl by fluorescent intercalator displacement assay; type: nucleic-acid assay
Summary of the method: (§2)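 Target DNA (0.62 μM) was mixed with thiazole orange (1.24 μM) in 10 mM Tris, 50 mM KCl, pH 7.5, at 25 °C and titrated with compound. Fluorescence was excited at 501 nm and read at 520–680 nm. Displacement = 100 − (F/F0 × 100); EC50 was taken from displacement versus concentration. Each titration was run at least in triplicate.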

Quadruplex DNA [6] = assay: Stabilization of 5'Dabcyl/3'FAM labeled human telomeric sequence G-quadruplex DNA assessed as change in melting temperature up to 30 uM in presence of KCl by fluorescence assay; type: nucleic-acid assay
Summary of the method: (§3)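 Labelled telomeric DNA, 0.25 μM strand, in 10 mM LiOH, pH 7.5 (H3PO4), 50 mM KCl, with increasing ligand. Samples were heated and cooled over 25–95 °C at 0.1 °C/s, held 5 min at 30 °C, then heated to 95 °C at 1 °C/min. Fluorescence excited at 488 nm, read at 520 nm. Tm from first derivative of melting profile; at least triplicate, errors ±0.3 °C.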

Calf thymus DNA [7] = assay: Binding affinity to calf thymus DNA in presence of KCl by UV-spectra analysis; type: nucleic-acid assay; settings: Bos taurus
Quadruplex DNA [8] = assay: Stabilization of 5'Dabcyl/3'FAM labeled human telomeric sequence G-quadruplex DNA assessed as change in melting temperature at 5 uM in presence of KCl by fluorescence assay; type: nucleic-acid assay; summary of the method: as §3
Quadruplex DNA [9] = assay: Displacement of thiazole orange from telomeric 22 H1 G-quadruplex DNA (unknown origin) in presence of KCl by fluorescent intercalator displacement assay; type: nucleic-acid assay; summary of the method: as §2
[10] = Selectivity ratio of EC50 for displacement of thiazole orange from wild-type telomeric 22 H2 G-quadruplex DNA (unknown origin) to EC50 for displacement of thiazole orange from telomeric 22 H1 G-quadruplex DNA (unknown origin); summary of the method: as §2
Quadruplex DNA [11] = assay: Binding affinity to telomeric 22 H1 G-quadruplex DNA (unknown origin) assessed as decrease in positive cotton effect at 260 nm at 40 to 80 uM by electronic circular dichorism spectra analysis; type: nucleic-acid assay; summary of the method: as §1
Calf thymus DNA [12] = assay: Binding affinity to calf thymus DNA up to 80 uM in presence of KCl by electronic circular dichorism spectra analysis; type: nucleic-acid assay; settings: Bos taurus; summary of the method: as §1
Quadruplex DNA [13] = assay: Binding affinity to telomeric 12 G-quadruplex DNA (unknown origin) assessed as increase in cotton effect amplitude up to 10 fold excess DNA concentration in presence of MPD by electronic circular dichorism spectra analysis; type: nucleic-acid assay

Q: What does the source list for COc1ccc2c(c[n+](C)c3c4cc5c(cc4ccc23)OCO5)c1OC [CHELERYTHRINE]?
A: Activity (Quadruplex DNA [1]): Active; Activity (Quadruplex DNA [2]): Active; Activity (Quadruplex DNA [3]): Active; Activity (Calf thymus DNA [4]): inactive; EC50 (Quadruplex DNA [5]): 3.75 µM; Activity (Quadruplex DNA [6]): Active; Activity (Calf thymus DNA [7]): Active; Activity (Quadruplex DNA [8]): Active; EC50 (Quadruplex DNA [9]): 2.59 µM; Ratio EC50 [10]: 0.7; Activity (Quadruplex DNA [11]): Active; Activity (Calf thymus DNA [12]): Active

Q: With c1c2c(cc3c1OCO3)-c1cc3ccc4c(c3c[n+]1CC2)OCO4 [COPTISINE] as the compound, how does the Activity (Quadruplex DNA [1]) read?
A: Active

Q: What about the Activity (Quadruplex DNA [2]) of the same compound?
A: Active

Q: What about the Activity (Quadruplex DNA [3]) of the same compound?
A: Active

Q: And the Activity (Calf thymus DNA [4])?
A: inactive

Q: And the EC50 (Quadruplex DNA [5])?
A: 5.93 µM

Q: And the Activity (Quadruplex DNA [6])?
A: Active

Q: What about the Activity (Calf thymus DNA [7]) of the same compound?
A: Active

Q: What about the Activity (Quadruplex DNA [8]) of the same compound?
A: Active

Q: And the EC50 (Quadruplex DNA [9])?
A: 12 µM

Q: What about the Ratio EC50 [10] of the same compound?
A: 2

Q: And the Activity (Quadruplex DNA [11])?
A: Active

Q: What about the Activity (Quadruplex DNA [13]) of the same compound?
A: Active

Q: And the Activity (Calf thymus DNA [12])?
A: Active
